Data from ChEMBL document CHEMBL1177643, “Synthesis, DNA-binding ability and anticancer activity of benzothiazole/benzoxazole-pyrrolo[2,1-c][1,4]benzodiazepine conjugates” (Bioorg Med Chem, 2010).

What was measured:
CCRF-CEM = assay: Growth inhibition of human CCRF-CEM cells after 48 hrs by sulforhodamine B assay; assay type: functional
In short: (§1)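 Dose–response in each cell line over at least five concentrations at 10-fold dilutions, with 48 h continuous exposure and sulforhodamine B read-out.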

PC-3 = assay: Growth inhibition of human PC3 cells after 48 hrs by sulforhodamine B assay; assay type: functional; details: PC-3, 48 h
In short: (§2)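 Panel of 60 human cancer cell lines; for each compound, dose–response curves per cell line measured at a minimum of five concentrations at 10-fold dilutions. Cells exposed continuously to drug for 48 h, and growth was read out by sulforhodamine B staining.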

HCC 2998 = assay: Growth inhibition of human HCC2998 cells after 48 hrs by sulforhodamine B assay; assay type: functional; details: HCC 2998, 48 h; in short: as §2
HOP-92 = assay: Growth inhibition of human HOP92 cells after 48 hrs by sulforhodamine B assay; assay type: functional; details: HOP-92, 48 h; in short: as §2
IGROV-1 = assay: Growth inhibition of human IGROV1 cells after 48 hrs by sulforhodamine B assay; assay type: functional; details: IGROV-1, 48 h; in short: as §2
SK-OV-3 = assay: Growth inhibition of human SKOV3 cells after 48 hrs by sulforhodamine B assay; assay type: functional; details: SK-OV-3, 48 h; in short: as §2
Hs-578T = assay: Growth inhibition of human Hs 578T cells after 48 hrs by sulforhodamine B assay; assay type: functional; in short: as §2
HL-60 = assay: Growth inhibition of human HL-60(TB) cells after 48 hrs by sulforhodamine B assay; assay type: functional; details: HL-60, 48 h; in short: as §2
KM12 = assay: Growth inhibition of human KM12 cells after 48 hrs by sulforhodamine B assay; assay type: functional; details: KM12, 48 h; in short: as §2
M14 = assay: Growth inhibition of human M14 cells after 48 hrs by sulforhodamine B assay; assay type: functional; details: M14, 48 h; in short: as §2
NCI-H460 = assay: Growth inhibition of human NCI-H460 cells after 48 hrs by sulforhodamine B assay; assay type: functional; details: NCI-H460, 48 h; in short: as §2
MCF7 = assay: Growth inhibition of human MCF7 cells after 48 hrs by sulforhodamine B assay; assay type: functional; details: MCF7, 48 h; in short: as §2
CAKI-1 = assay: Growth inhibition of human Caki1 cells after 48 hrs by sulforhodamine B assay; assay type: functional; details: CAKI-1, 48 h; in short: as §1
A498 = assay: Growth inhibition of human A498 cells after 48 hrs by sulforhodamine B assay; assay type: functional; details: A498, 48 h; in short: as §1
SK-MEL-2 = assay: Growth inhibition of human SK-MEL-2 cells after 48 hrs by sulforhodamine B assay; assay type: functional; details: SK-MEL-2, 48 h; in short: as §2
[1] = Growth inhibition of human […] cells after 48 hrs by sulforhodamine B assay; assay type: functional; in short: as §2
NCI/ADR-RES = assay: Growth inhibition of human NCI/ADR-RES cells after 48 hrs by sulforhodamine B assay; assay type: functional; in short: as §2
786-0 = assay: Growth inhibition of human 786-0 cells after 48 hrs by sulforhodamine B assay; assay type: functional; details: 786-0, 48 h; in short: as §1
T47D = assay: Growth inhibition of human T47D cells after 48 hrs by sulforhodamine B assay; assay type: functional; in short: as §2
MDA-MB-231 = assay: Growth inhibition of human MDA-MB-231 cells after 48 hrs by sulforhodamine B assay; assay type: functional; details: MDA-MB-231, 48 h; in short: as §2
OVCAR-5 = assay: Growth inhibition of human OVCAR5 cells after 48 hrs by sulforhodamine B assay; assay type: functional; details: OVCAR-5, 48 h; in short: as §2
K562 = assay: Growth inhibition of human K562 cells after 48 hrs by sulforhodamine B assay; assay type: functional; details: K562, 48 h; in short: as §2
U-251 = assay: Growth inhibition of human U251 cells after 48 hrs by sulforhodamine B assay; assay type: functional; details: U-251, 48 h; in short: as §2
HOP-62 = assay: Growth inhibition of human HOP62 cells after 48 hrs by sulforhodamine B assay; assay type: functional; details: HOP-62, 48 h; in short: as §2
SW-620 = assay: Growth inhibition of human SW620 cells after 48 hrs by sulforhodamine B assay; assay type: functional; details: SW-620, 48 h; in short: as §2
HCT-116 = assay: Growth inhibition of human HCT116 cells after 48 hrs by sulforhodamine B assay; assay type: functional; details: HCT-116, 48 h; in short: as §2
NCI-H322M = assay: Growth inhibition of human NCI-H322M cells after 48 hrs by sulforhodamine B assay; assay type: functional; in short: as §2
SK-MEL-5 = assay: Growth inhibition of human SK-MEL-5 cells after 48 hrs by sulforhodamine B assay; assay type: functional; details: SK-MEL-5, 48 h; in short: as §2
SF-539 = assay: Growth inhibition of human SF539 cells after 48 hrs by sulforhodamine B assay; assay type: functional; details: SF-539, 48 h; in short: as §2
NCI-H522 = assay: Growth inhibition of human NCI-H522 cells after 48 hrs by sulforhodamine B assay; assay type: functional; details: NCI-H522, 48 h; in short: as §2
TK-10 = assay: Growth inhibition of human TK10 cells after 48 hrs by sulforhodamine B assay; assay type: functional; details: TK-10, 48 h; in short: as §2
SF-268 = assay: Growth inhibition of human SF268 cells after 48 hrs by sulforhodamine B assay; assay type: functional; details: SF-268, 48 h; in short: as §2
EKVX = assay: Growth inhibition of human EKVX cells after 48 hrs by sulforhodamine B assay; assay type: functional; in short: as §1
BT-549 = assay: Growth inhibition of human BT549 cells after 48 hrs by sulforhodamine B assay; assay type: functional; details: BT-549, 48 h; in short: as §1
DU-145 = assay: Growth inhibition of human DU145 cells after 48 hrs by sulforhodamine B assay; assay type: functional; details: DU-145, 48 h; in short: as §1
UACC-257 = assay: Growth inhibition of human UACC257 cells after 48 hrs by sulforhodamine B assay; assay type: functional; details: UACC-257, 48 h; in short: as §2
OVCAR-3 = assay: Growth inhibition of human OVCAR-3 cells after 48 hrs by sulforhodamine B assay; assay type: functional; details: OVCAR-3, 48 h; in short: as §2
UACC-62 = assay: Growth inhibition of human UACC62 cells after 48 hrs by sulforhodamine B assay; assay type: functional; details: UACC-62, 48 h; in short: as §2
UO-31 = assay: Growth inhibition of human UO31 cells after 48 hrs by sulforhodamine B assay; assay type: functional; details: UO-31, 48 h; in short: as §2
SK-MEL-28 = assay: Growth inhibition of human SK-MEL-28 cells after 48 hrs by sulforhodamine B assay; assay type: functional; details: SK-MEL-28, 48 h; in short: as §2
Malme-3M = assay: Growth inhibition of human MALME-3M cells after 48 hrs by sulforhodamine B assay; assay type: functional; in short: as §2
SR = assay: Growth inhibition of human SR cells after 48 hrs by sulforhodamine B assay; assay type: functional; in short: as §2
A549 = assay: Growth inhibition of human A549 cells after 48 hrs by sulforhodamine B assay; assay type: functional; details: A549, 48 h; in short: as §1
SNB-19 = assay: Growth inhibition of human SNB19 cells after 48 hrs by sulforhodamine B assay; assay type: functional; details: SNB-19, 48 h; in short: as §2
NCI-H226 = assay: Growth inhibition of human NCI-H226 cells after 48 hrs by sulforhodamine B assay; assay type: functional; details: NCI-H226, 48 h; in short: as §2
LOX IMVI = assay: Growth inhibition of human LOXIMVI cells after 48 hrs by sulforhodamine B assay; assay type: functional; in short: as §2
OVCAR-8 = assay: Growth inhibition of human OVCAR8 cells after 48 hrs by sulforhodamine B assay; assay type: functional; details: OVCAR-8, 48 h; in short: as §2
SNB-75 = assay: Growth inhibition of human SNB75 cells after 48 hrs by sulforhodamine B assay; assay type: functional; details: SNB-75, 48 h; in short: as §2
OVCAR-4 = assay: Growth inhibition of human OVCAR4 cells after 48 hrs by sulforhodamine B assay; assay type: functional; details: OVCAR-4, 48 h; in short: as §2
ACHN = assay: Growth inhibition of human ACHN cells after 48 hrs by sulforhodamine B assay; assay type: functional; in short: as §1
NCI-H23 = assay: Growth inhibition of human NCI-H23 cells after 48 hrs by sulforhodamine B assay; assay type: functional; details: NCI-H23, 48 h; in short: as §2
MOLT-4 = assay: Growth inhibition of human MOLT4 cells after 48 hrs by sulforhodamine B assay; assay type: functional; details: MOLT-4, 48 h; in short: as §2
SF-295 = assay: Growth inhibition of human SF295 cells after 48 hrs by sulforhodamine B assay; assay type: functional; details: SF-295, 48 h; in short: as §2
Calf thymus DNA = assay: Binding affinity to calf thymus duplex-form DNA assessed as melting temperature at 1:5 compound/DNA ratio after 18 hrs; assay type: nucleic-acid assay; details: Bos taurus
SN12C = assay: Growth inhibition of human SN12C cells after 48 hrs by sulforhodamine B assay; assay type: functional; in short: as §2
HCT-15 = assay: Growth inhibition of human HCT15 cells after 48 hrs by sulforhodamine B assay; assay type: functional; details: HCT-15, 48 h; in short: as §2
COLO 205 = assay: Growth inhibition of human COLO205 cells after 48 hrs by sulforhodamine B assay; assay type: functional; details: COLO 205, 48 h; in short: as §1
HT-29 = assay: Growth inhibition of human HT-29 cells after 48 hrs by sulforhodamine B assay; assay type: functional; details: HT-29, 48 h; in short: as §2
MDA-MB-435 = assay: Growth inhibition of human MDA-MB-435 cells after 48 hrs by sulforhodamine B assay; assay type: functional; details: MDA-MB-435, 48 h; in short: as §2
RXF 393 = assay: Growth inhibition of human RXF393 cells after 48 hrs by sulforhodamine B assay; assay type: functional; details: RXF 393, 48 h; in short: as §2

COc1cc2c(cc1OCCCCOc1ccc(-c3nc4ccccc4s3)cc1)N=C[C@@H]1CCCN1C2=O
GI50 (CCRF-CEM): 282 nM
GI50 (PC-3): 295 nM
GI50 (HCC 2998): 363 nM
GI50 (HOP-92): 178 nM
GI50 (IGROV-1): 2400 nM
GI50 (SK-OV-3): 1230 nM
GI50 (Hs-578T): 501 nM
GI50 (HL-60): 380 nM
GI50 (KM12): 550 nM
GI50 (M14): 537 nM
GI50 (NCI-H460): 407 nM
GI50 (MCF7): 324 nM
GI50 (CAKI-1): 355 nM
GI50 (A498): 2040 nM
GI50 (SK-MEL-2): 389 nM
GI50 [1]: 214 nM
GI50 (NCI/ADR-RES): 1150 nM
GI50 (786-0): 214 nM
GI50 (T47D): 219 nM
GI50 (MDA-MB-231): 269 nM
GI50 (OVCAR-5): 331 nM
GI50 (K562): 355 nM
GI50 (U-251): 229 nM
GI50 (HOP-62): 407 nM
GI50 (SW-620): 427 nM
GI50 (HCT-116): 295 nM
GI50 (NCI-H322M): 2190 nM
GI50 (SK-MEL-5): 347 nM
GI50 (SF-539): 347 nM
GI50 (NCI-H522): 324 nM
GI50 (TK-10): 479 nM
GI50 (SF-268): 661 nM
GI50 (EKVX): 1260 nM
GI50 (BT-549): 182 nM
GI50 (DU-145): 269 nM
GI50 (UACC-257): 2190 nM
GI50 (OVCAR-3): 380 nM
GI50 (UACC-62): 794 nM
GI50 (UO-31): 661 nM
GI50 (SK-MEL-28): 2140 nM
GI50 (Malme-3M): 1260 nM
GI50 (SR): 21.9 nM
GI50 (A549): 2630 nM
GI50 (SNB-19): 1510 nM
GI50 (NCI-H226): 1450 nM
GI50 (LOX IMVI): 407 nM
GI50 (OVCAR-8): 759 nM
GI50 (SNB-75): 1070 nM
GI50 (OVCAR-4): 1150 nM
GI50 (ACHN): 363 nM
GI50 (NCI-H23): 741 nM
GI50 (MOLT-4): 234 nM
GI50 (SF-295): 676 nM
ΔTm (Calf thymus DNA): 0.5 °C
GI50 (SN12C): 631 nM
GI50 (HCT-15): 646 nM
GI50 (COLO 205): 339 nM
GI50 (HT-29): 380 nM
GI50 (MDA-MB-435): 447 nM
GI50 (RXF 393): 191 nM
